Experimental data as given in ChEMBL document CHEMBL5674881, “The therapeutic properties of resminostat for hepatocellular carcinoma” (2018).
The source made the active and inactive calls. The rule behind the calls is not given here.

How the values were obtained:
[1] = system: Hep 3B2; assay: Downregulation of HDAC2 expression in human Hep3B cells at 50 nM incubated for 24 hrs by qRT-PCR analysis; format: functional, cell-based
[2] = system: Hep 3B2; assay: Antiinflammatory activity against human Hep3B cells assessed as reduction in nuclear protein expression level of p65 […] at 50 nM incubated for 24 hrs in presence of SGBS CM by […] analysis; format: functional, cell-based
In short: (§1)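 Hep3B treated 24 h with 17-AAG 50 nM, alone, with 30% SGBS conditioned medium, or with resminostat 80 nM. p65 RNA measured by RT-PCR. Nuclear p65 protein measured by transcription-factor ELISA: nuclear extract bound to NFκB consensus-duplex plate for 1 h at room temperature, then anti-p65 and HRP secondary antibodies, then chemiluminescence read. n = 3.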

[3] = system: Hep 3B2; assay: Anti-proliferative activity against human Hep3B cells assessed as reduction in cell viability at 50 nM measured after 24 hrs by Fluoro Fire-Blue ProViaTox assay; format: functional, cell-based
[4] = system: Hep 3B2; assay: Antiinflammatory activity against human Hep3B cells assessed as reduction in resminostat-induced p65 RNA expression level at 50 nM incubated for 24 hrs by qRT-PCR analysis relative to control; format: functional; design: scale not given: the % may be the effect or the level left; in short: as §1
[5] = system: Hep 3B2; assay: Antiinflammatory activity against human Hep3B cells assessed as reduction in nuclear protein expression level of p65 […] at 50 nM incubated for 24 hrs by […] analysis; format: functional, cell-based; in short: as §1
[6] = system: Hep 3B2; assay: Antiinflammatory activity against human Hep3B cells assessed as reduction in p65 RNA expression level at 50 nM incubated for 24 hrs in presence of SGBS CM by qRT-PCR analysis; format: functional, cell-based; in short: as §1
[7] = system: Hep 3B2; assay: Downregulation of HDAC1 expression in human Hep3B cells at 50 nM incubated for 24 hrs by qRT-PCR analysis; format: functional, cell-based
[8] = system: Hep 3B2; assay: Anti-proliferative activity against human Hep3B cells assessed as reduction in cell viability at 20 uM incubated for 24 hrs by Fluoro Fire-Blue ProViaTox assay; format: functional, cell-based
[9] = system: Hep 3B2; assay: Anti-proliferative activity against human Hep3B cells assessed as reduction in cell viability at 1 uM incubated for 24 hrs by Fluoro Fire-Blue ProViaTox assay; format: functional, cell-based
[10] = system: Hep 3B2; assay: Anti-proliferative activity against human Hep3B cells assessed as reduction in cell viability at7 nM incubated for 24 hrs by Fluoro Fire-Blue ProViaTox assay; format: functional, cell-based; conditions: dose 7.0 nM

For C=CCNC1=C2C[C@@H](C)C[C@H](OC)[C@H](O)[C@@H](C)/C=C(\C)[C@H](OC(N)=O)[C@@H](OC)/C=C\C=C(/C)C(=O)NC(=CC1=O)C2=O [TANESPIMYCIN], the Activity [1] was “Active”, the Activity [2] was “Active” and the Activity [3] was “Active”. The Activity [4] was 100%, the Activity [5] was “Active” and the Activity [6] was “Active”. For the same molecule, the Activity [7] was “Active”.

With Nc1nccc2c1ncn2[C@@H]1C=C(CO)[C@@H](O)[C@H]1O the Activity [8] was “Active”.

For COc1cccc2c1C(=O)c1c(O)c3c(c(O)c1C2=O)C[C@@](O)(C(=O)CO)C[C@@H]3O[C@H]1C[C@H](N)[C@H](O)[C@H](C)O1, the Activity [9] was “Active”.

With CCCc1cc(C)[nH]c(=O)c1CNC(=O)c1cc(-c2ccnc(N3CCN(C)CC3)c2)cc2c1cnn2C(C)C the Activity [10] was “Active”.
